Reference: ChEMBL document CHEMBL4513216, “Probing the Open Global Health Chemical Diversity Library for Multistage-Active Starting Points for Next-Generation Antimalarials” (ACS Infect Dis, 2020)

Assay: Toxicity liver stage against HepG2, at 10uM
Format: cell-based
Design: test concentration 10 uM, cell line HepG2-A16-CD81EGFP
Conditions: human, HepG2-A16-CD81EGFP cells; read-out: INHIBITION
Method in brief: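 Uninfected HepG2-A16-CD81EGFP cells, 3 × 10^3 per well, 1536-well, plated on prespotted compound at 10 μM final, parasite-free screening media added to match infected plates; puromycin 10 μM positive, DMSO 0.5% negative; run in parallel with 48 h PbLuc assay at 37 °C, 5% CO2; viability by CellTiter-Glo luminescence, normalized to controls.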

| SMILES | cytotoxicity at 10 µM [%] |
| --- | --- |
| O=C(NCC1CC1)C1=NOC2(CCN(Cc3ccc(Cl)c(F)c3)C2)C1 (configuration not stated) | 13.5 |
| COC(=O)c1sccc1S(=O)(=O)N1CCC(Oc2ncccc2Cl)CC1 | -16.8 |
| CCn1cc(Cl)c(C(=O)NCCCN(C)C)n1 | 9.46 |
| Cc1cccc(-n2nnnc2C(C)(C)Nc2ccccc2C)c1 | 8 |
| O=C1CNc2ncnc(N3CCN(Cc4ccccc4F)CC3)c2N1 | 9.87 |
| CCn1ccc(NC(=O)CCc2c(C)nn(C)c2C)n1 | 4.01 |
| Nc1cc(-c2c[nH]nc2C2CCCN2S(=O)(=O)c2ccccc2)ccn1 (configuration not stated) | 6.34 |
| CN1CCCC(Cc2cc(N(C)C)ncn2)C1 (configuration not stated) | 11.1 |
| Cc1nn(C)cc1-c1cc(C(=O)N2CCc3ncc(Cl)cc3C2)no1 | 1.18 |
| Cc1cnc2cc(C3CCN(C(=O)c4ccncc4)CC3)[nH]c2n1 | -22.1 |
| COCc1nc(C2CCN(Cc3ncc[nH]3)CC2)no1 | -23.1 |
| CN(C)C(=O)CN1CCCCC1c1nc(N)ncc1-c1ccc(Cl)cc1 (configuration not stated) | -14.9 |
| CCCNC(=O)c1cncc(CC2CCCN(C)C2)c1 (configuration not stated) | -16 |
| O=C(NCCO)C1(Cc2cc(-c3ccc(F)cc3F)no2)CCOCC1 | 0.333 |
| Cc1ccc(S(=O)(=O)N2C[C@H]3C[C@H](NC(=O)c4ccn(C)n4)[C@H]3C2)cc1 | -1.11 |
| CNc1cncc(C2CCCN2Cc2ccccc2OCC(=O)O)n1 (configuration not stated) | -0.105 |
| O=C(Cc1cccc(F)c1F)NS(=O)(=O)c1ccc(Cl)cn1 | 0.545 |
| CNc1nc(CS(=O)(=O)c2ccccc2)cs1 | 13 |
| COc1cc(OC)cc(-c2noc(CN)n2)c1 | 20.6 |
| Cc1ccc(CN(C)C(=O)CNC(C)(C)c2noc(C(C)(C)C)n2)o1 | 2.43 |
| Cc1ncccc1C(=O)Nc1cccc(Cn2ccccc2=O)c1 | 3.06 |
| COc1ccc(CCN2CCCC(n3cncn3)C2)cc1 (configuration not stated) | -6.2 |
| CSCC(C)N(C)C(=O)CN1CCN(c2ccccn2)CC1 (configuration not stated) | -7.59 |

| SMILES | cytotoxicity at 10 µM [%] |
| --- | --- |
| O=C(CN1CCCNC1=O)N(Cc1ccccc1)CC(F)F | 5.9 |
| Cc1ccc(C(=O)NCc2ccnc(N3CCN(C)CC3)c2)cn1 | -2.07 |
| CN(C)C(=O)C1SCCc2ccccc21 (configuration not stated) | 1.81 |
| O=C(Cn1cc(C2CC2)nn1)N(Cc1ccco1)CC1CCCO1 (configuration not stated) | 0.0636 |
| O=S(=O)(Cc1ccon1)N1CCN(c2ccncc2Cl)CC1 | -4.96 |
| COc1ccc(OCCNC(=O)c2ccc3c(=O)[nH][nH]c(=O)c3c2)cc1 | -4.83 |
| CS(=O)(=O)NCC1CCCCN1Cc1cccc(C#N)c1 (configuration not stated) | 0.528 |
| Cc1ccc(N2CCCN(C(=O)c3cccc4c3ccn4C)CC2)nn1 | 0.983 |
| Cc1cnn(CCNCc2cc(C)no2)c1 | 8.77 |
| CC1CN(S(=O)(=O)c2cc(S(C)(=O)=O)ccc2Br)c2cccnc2O1 (configuration not stated) | -0.346 |
| Cc1oc(NC(=O)C(C)N2CCN(C(C)(C)CO)CC2)c(C#N)c1C (configuration not stated) | -3.62 |
| CC(CC(=O)Nc1ncn(CC(=O)NCc2ccccc2)n1)C1CC1 (configuration not stated) | 7.12 |
| Cc1nc(C)n(CC2CCCN2CC(=O)Nc2nncs2)n1 (configuration not stated) | 14.3 |
| Cc1cccc(NC(=O)CN(C)C(=O)c2scnc2C)n1 | -3.79 |
| Cc1cc(F)ccc1NC(=O)NCC(C)N1CCOCC1 (configuration not stated) | -4.1 |
| CCN(CCC(F)(F)F)S(=O)(=O)c1cccc(F)c1C#N | -3.77 |
| CC(C)(C)c1ncc(CNc2ccn(CCc3ccncc3)n2)s1 | 26.1 |
| Cc1nnc(C(NS(=O)(=O)c2cc(C)c(F)cc2F)C(C)C)[nH]1 (configuration not stated) | -6.04 |
| Cc1nc(NC(=O)NCc2nc3cccc(C)c3n2C)oc1C | -6.71 |
| CN(Cc1ccccc1)CC(C)(C)NC(=O)c1ccon1 | 13 |
| C=C(C)CN(CC)Cc1nc(CC)no1 | 12.6 |
| CCN1CCN(c2ccc(C(=O)NCCn3ccnc3)cc2F)CC1 | 10.8 |
| CCCC1(CNCc2ncc[nH]2)CCC1 | 2.24 |

| SMILES | cytotoxicity at 10 µM [%] |
| --- | --- |
| Cc1nnc(NC(=O)CN(C)CC2CCCN2c2cccnn2)s1 (configuration not stated) | -15 |
| N#CCCN(C(=O)CN1CCCC1Cc1ccccc1)c1ccccc1 (configuration not stated) | -20.7 |
| CCOCCN1CCN(Cc2nc(C3CC3)no2)CC1CC (configuration not stated) | -5.75 |
| COc1cc(NC(=O)c2ccccc2F)c(C(=O)N(C)C)cc1OC | -14.8 |
| COc1ccc(NC(C)C(=O)NCCc2cccs2)cc1F (configuration not stated) | -13.5 |
| CNC(=O)[C@@]12CCO[C@@H]1CCN(S(=O)(=O)c1cccc(C)c1)C2 | -1.8 |
| COc1ccccc1N1CCC(N2CCOCC(CO)C2)CC1 (configuration not stated) | -6.85 |
| CCC[C@H]1CN(C2CCOCC2)C[C@@H]1NC(=O)CCc1cnccn1 | 3.12 |
| CCCN(CCC)C(=O)c1cc(CN2CCC(O)CC2)on1 | 1.29 |
| CC(=O)NCCNc1nc(-c2ccccn2)nc2c1c(C)nn2C | 2.72 |
| CCN(Cc1ccccn1)Cc1cc(Cl)ccc1OC | 1.45 |
| CCn1c(C2CCN(C(=O)COCC(F)(F)C(F)F)CC2)n[nH]c1=O | -55 |
| CC(C)[C@]1(O)CN(C(=O)C2(Cn3cccn3)CC2)C[C@H]1C | 1.79 |
| Cc1nn(C)c2nc(N(C)CCN(C)C)sc12 | 9.38 |
| Cc1nc(O)cc(C2CCCN(C(=O)COCc3ccccc3)C2)n1 (configuration not stated) | -11 |
| O=C(Cc1ccccn1)N1CCC2(CC1)[C@H](O)C[C@@H]2O | -2.34 |
| Cn1cc(CN2CCCC(CCc3ccc(F)c(F)c3)C2)cn1 (configuration not stated) | -6.6 |
| Nc1nc2c(c(NCc3cnc4c(c3)CCC4)n1)CCNC2 | 1.98 |
| Cc1nccnc1N1Cc2cnn(Cc3ccc(F)cc3)c2C1 | 2.45 |
| CCNc1ccnc(NCC2(N(C)C)CCOCC2)n1 | -0.686 |
| CCc1nnc(CN(CC)C(=O)C2CC(=O)N(CC)C2)o1 (configuration not stated) | 1.97 |
| Cc1ccc(-c2nnc(CCC(=O)NCc3cn(C)nc3C)o2)s1 | -1.31 |
| CCOCCC(=O)N(C)Cc1noc(C(C)C)n1 | 6.13 |

| SMILES | cytotoxicity at 10 µM [%] |
| --- | --- |
| O=C(CN1CCCC(c2ccc(C(=O)O)cc2)C1)NC1CC1 (configuration not stated) | -9.87 |
| Cc1cnccc1CN1CC[C@@](C)(O)[C@H](Oc2ccccc2)C1 | -1.78 |
| CNS(=O)(=O)Cc1ccc(CNC(=O)c2ccccn2)cc1 | -0.945 |
| Cc1oc(C(=O)O)cc1S(=O)(=O)Nc1cc(Br)ccc1Cl | 0.386 |
| Cc1noc(Cl)c1CCC(=O)N1CCN(CC(C)(C)O)CC1 | 1.61 |
| Cc1nc(C)c(C(=O)NCCNc2ncccn2)s1 | -3.65 |
| O=C(c1csc(-c2ccccn2)n1)N1CCCC1Cn1cccn1 (configuration not stated) | -3.69 |
| c1ccc(-c2nc(CNC3CCc4ncnn4C3)cs2)cc1 (configuration not stated) | -6.19 |
| CC(C)c1nnc2n1CCN(Cc1ncc(-c3ccccc3)o1)C2 | -12.8 |
| Cc1nc(CN(C)C2CCN(CCc3cccs3)C2)no1 (configuration not stated) | 6.03 |
| CCn1ccnc1CN1CCCN(C(=O)Cc2ccc(C)s2)CC1 | -19 |
| CN(CCCOc1ccc(F)cc1)Cc1nc2c(cnn2C)c(=O)[nH]1 | -4.62 |
| COCCCN(C)Cc1nc2c(cnn2C)c(=O)[nH]1 | -4.2 |
| Cc1nc(CNC(=O)NCC(O)c2ccc(F)c(F)c2)cs1 (configuration not stated) | -3.88 |
| N#Cc1ccc(N2CCCN(C(=O)CC3CCCO3)CC2)cc1 (configuration not stated) | -4.69 |
| Cc1c[nH]cc1C(=O)N1CCN(CCc2cccs2)CC1 | -6.8 |
| Cc1cc(C)c(CNC(=O)NCC2CCCO2)c(=O)[nH]1 (configuration not stated) | -3.76 |
| Cc1ccc(C)c(OC2CCN(C(=O)c3ccc(O)nc3)CC2)c1 | 3.23 |
| CN1CCN(C2CCN(CC(=O)NCC(F)(F)F)CC2)C1=O | -9.78 |
| CN(C)CC1CN(c2cnc3ccccc3n2)CCO1 (configuration not stated) | -9.93 |
| CN(Cc1ccc(F)cc1)C(=O)NCc1nnc2n1CCCCC2 | -10.1 |
| Cc1ccc(C(N)c2cccc(S(C)(=O)=O)c2)cc1 (configuration not stated) | 3.18 |
| CCN(Cc1nc2c(cnn2C)c(=O)[nH]1)c1ccc(OC)c(OC)c1 | 2.31 |

| SMILES | cytotoxicity at 10 µM [%] |
| --- | --- |
| CC(O)CN1CCC(CNCc2cccc(OC(C)C)c2)CC1 (configuration not stated) | -8.16 |
| CC(C)NC(=O)Nc1ccc(CNCc2cccc(OC(F)F)c2)cc1 | -7.96 |
| Cc1cnn(CC2CCCN2CC(=O)Nc2cc(C)nn2C)c1 (configuration not stated) | -20.1 |
| Cc1nn(C)c(N2CCOCC2)c1CNCc1ccnc(N(C)C)c1 | 1.97 |
| CC(CN1CCOCC1)OC(=O)c1ccccc1I (configuration not stated) | -6.37 |
| O=C(NC[C@]12COC[C@H]1CN(C1CCOCC1)C2)c1ccco1 | -3.99 |
| CS(=O)(=O)NCc1cnc2n1CCN(Cc1ccco1)CC2 | -4.31 |
| CN(C)C(=O)CC1CC2(CCN(c3ncccn3)CC2)c2ccccc21 (configuration not stated) | -16.7 |
| Cn1ccnc1CN1CCN2C[C@H](Oc3cccc(F)c3)C[C@H]2C1 | 13.6 |
| c1ccc(N2CCC3(COCCN(c4ncccn4)C3)C2)nc1 (configuration not stated) | 2.78 |
| Cc1ccc2c(c1)CCC21CCN(C(=O)CN(C)C)CC1 | -6.25 |
| CCO[C@H]1CN(CC2CCOCC2)[C@@H]2CCCO[C@H]12 | -109 |
| c1cncc(OCc2noc3c2CN(Cc2ccco2)CC3)c1 | 1.71 |
| NCC1CCC2(CCN(C(=O)c3ccccn3)CC2)CO1 (configuration not stated) | -111 |
| N#Cc1ccc(NC(=O)C2CSCN2)cc1 (configuration not stated) | 2.62 |
| CCOC[C@]12COC[C@H]1CN(Cc1ccc3c(c1)OCO3)C2 | -119 |
| CC(=O)N1CCO[C@@H]2CN(Cc3ccccc3Cl)C[C@@H]2C1 | -110 |
| CCn1ncc2c1C(COC)N(C(=O)c1cscn1)CC2 (configuration not stated) | -98.1 |
| CCc1c(C)[nH]c2cc(C3CCN(Cc4ccncc4C)C3)nn2c1=O (configuration not stated) | -14.1 |
| CC(C)=CCN1C[C@@H]2CC[C@H]1CN(Cc1cc(=O)[nH]c(=O)[nH]1)C2 | -17.3 |
